Laboratory results as given in ChEMBL document CHEMBL1121872, “Mesoionic xanthine analogues: phosphodiesterase inhibitory and hypotensive activity” (J Med Chem, 1981).

Legend:
[1] = species: Bos taurus; assay: Compound was evaluated for potency against c-AMP phosphodiesterase relative to theophylline
How it was run: (§1)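 Bovine heart PDE (Klee method) with 1 μM [3H]cAMP. […] Compounds needing ethanol (2.5% final) are compared with a theophylline control run with ethanol; the others with one run without ethanol. Potency is expressed relative to that theophylline control.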

[2] = target: T1, Heart phosphodiesterase (Bos taurus, UniProt Q01061+P14100+E1BN64); assay: In vitro inhibition of bovine heart phosphodiesterase (PDE I); assay type: protein assay
How it was run: (§2)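 Bovine heart phosphodiesterase (Klee method) with 1 μM [3H]cAMP as substrate. Poorly soluble compounds were dissolved in 95% EtOH, 2.5% final, then diluted with buffer. […] I50 is the concentration where V0/V = 2, read from a V0/V vs. concentration plot. Each value averages two consecutive runs, in duplicate or triplicate.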

[3] = test system: Rattus norvegicus; assay: Decrease in arterial blood pressure in anesthetized rats at 15 mg/kg after intravenous femoral injection; assay type: functional, Artery; set-up: unit not given here
[4] = test system: Rattus norvegicus; assay: Decrease in arterial blood pressure in anesthetized rats at 10 mg/kg intravenous femoral injection; assay type: functional, Artery; set-up: unit not given here
[5] = test system: Rattus norvegicus; assay: Decrease in arterial blood pressure in anesthetized rats at 2.5 mg/kg intravenous femoral injection; assay type: functional, Artery; set-up: unit not given here
[6] = test system: Rattus norvegicus; assay: Decrease in arterial blood pressure in anesthetized rats at 5 mg/kg intravenous femoral injection; assay type: functional, Artery; set-up: unit not given here
[7] = target: T1, Heart phosphodiesterase; assay: Inhibition of bovine heart cAMP-phosphodiesterase with ethanol; assay type: protein assay
How it was run: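 Bovine heart PDE, Klee method with 1 μM [3H]cAMP as substrate. Compounds were predissolved in 95% EtOH, giving 2.5% ethanol final, then diluted in buffer. A theophylline control was run with ethanol present. […] I50 was taken where V0/V = 2 from a V0/V vs concentration plot. Each value averages two consecutive runs, done in duplicate or triplicate.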

[8] = test system: Rattus norvegicus; assay: Decrease in blood pressure at 2.5 mg/kg in rat; assay type: functional
How it was run: (§3)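 Male Sprague-Dawley rats (250–385 g), pentobarbital-anesthetized (50 mg/kg ip); right femoral artery cannulated for arterial pressure via transducer, left femoral vein for iv dosing. Each injection flushed with 0.3 mL saline, preceded by equal-volume saline control; 5-min intervals or until pressure returned to baseline. Fall in mean arterial pressure expressed relative to theophylline 2.5 mg/kg control in same animal; n determinations given.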

[9] = test system: Rattus norvegicus; assay: Decrease in blood pressure at 15 mg/kg in rat; assay type: functional; how it was run: as §3
[10] = test system: Rattus norvegicus; assay: Decrease in blood pressure at 5 mg/kg in rat; assay type: functional; how it was run: as §3
[11] = test system: Rattus norvegicus; assay: Decrease in arterial blood pressure in anesthetized rats at 30 mg/kg intravenous femoral injection; assay type: functional, Artery
[12] = target: Heart phosphodiesterase (Bos taurus) (UniProt Q01061+P14100+E1BN64); assay: Inhibition of bovine heart cAMP-phosphodiesterase relative to theophylline (Insoluble); assay type: protein assay; how it was run: as §1
[13] = target: T1, Heart phosphodiesterase; assay: Inhibition of bovine heart cAMP-phosphodiesterase (Insoluble); assay type: protein assay; how it was run: as §2
[14] = test system: Rattus norvegicus; assay: Decrease in arterial blood pressure in anesthetized rats at 60 mg/kg intravenous femoral injection; assay type: functional, Artery

Row | Relative potency [1] | I50 [2] [µM] | SMILES | other results
1 | 1.5 | 287 | CCC1C(=O)N(CC2CC2)c2scc(-c3ccccc3)[n+]2C1=O (configuration not stated) | –
2 | 0.1 | 1980 | CCc1n[n+]2c(s1)N(CC)C(=O)C(CC)C2=O (configuration not stated) | –
3 | 1.6 | 252 | CCCC1C(=O)N(CC)c2scn[n+]2C1=O (configuration not stated) | –
4 | 0.7 | 550 | CCC1C(=O)N2N=CSC2=[N+](CC)C1=O (configuration not stated) | Mean arterial blood pressure [3]: 0.7; Mean arterial blood pressure [4]: 1.6; Mean arterial blood pressure [5]: 0.4; Mean arterial blood pressure [6]: 0.6
5 | 0.7 | 396 | CCC1C(=O)N2C=CSC2=[N+](CC2CC2)C1=O (configuration not stated) | –
6 | 0.5 | 774 | CC[N+]1=C2SC=NN2C(=O)CC1=O | –
7 | 2.7 | 154 | CCN1C(=O)C(CC(C)C)C(=O)[n+]2ncsc21 (configuration not stated) | –
8 | 0.2 | 1689 | CCC1C(=O)N(CC)c2sc(C)n[n+]2C1=O (configuration not stated) | Mean arterial blood pressure [3]: 0.3; Mean arterial blood pressure [4]: 0.6; Mean arterial blood pressure [5]: 0; Mean arterial blood pressure [14]: 1.9; Mean arterial blood pressure [11]: 1.2; Mean arterial blood pressure [6]: 0.3

Continued, molecule first:

Row | SMILES | Relative potency [1] | I50 [2] [µM] | other results
9 | CCN1C(=O)C(C)C(=O)[n+]2nc(C)sc21 (configuration not stated) | 0.1 | 2453 | Mean arterial blood pressure [3]: 0.5; Mean arterial blood pressure [4]: 0.4; Mean arterial blood pressure [5]: 0.2; Mean arterial blood pressure [6]: 0.3
10 | Cn1c(=O)c2nc[nH]c2n(C)c1=O.O [THEOPHYLLINE] | – | – | I50 [7]: 412 µM; Mean arterial blood pressure [3]: 2.36; Mean arterial blood pressure [5]: 1; Blood pressure [8]: 13.5 mmHg; Blood pressure [9]: 31.9 mmHg; Blood pressure [10]: 31.6 mmHg; Mean arterial blood pressure [6]: 2.34
11 | CC(C)Cn1c(=O)n(C)c(=O)c2nc[nH]c21 [ISOBUTYLMETHYLXANTHINE] | 28.9 | 9.9 | –
12 | Cn1c(=O)c2[nH]cnc2n(C)c1=O | 1 | – | –
13 | O=C1CC(=O)[n+]2ccsc2N1Cc1cccc(Cl)c1 | 1.3 | 308 | –
14 | CCc1n[n+]2c(s1)N(CC)C(=O)C(C)C2=O (configuration not stated) | 0.1 | 2411 | –
15 | CCN1C(=O)C(C(C)C)C(=O)[n+]2ncsc21 (configuration not stated) | 1.6 | 254 | –
16 | CCCCCC1C(=O)N(CC)c2scn[n+]2C1=O (configuration not stated) | 2.6 | 156 | –
17 | CCC1C(=O)N(CC)c2scc[n+]2C1=O (configuration not stated) | 0.3 | 858 | Mean arterial blood pressure [3]: 1.2; Mean arterial blood pressure [4]: 0.8; Mean arterial blood pressure [5]: 0.3; Mean arterial blood pressure [6]: 0.6
18 | CC[N+]1=C2SC=NN2C(=O)C(C)C1=O (configuration not stated) | 0.4 | 1160 | Mean arterial blood pressure [3]: 1.2; Mean arterial blood pressure [4]: 1.6; Mean arterial blood pressure [5]: 0.9; Mean arterial blood pressure [11]: 7.5; Mean arterial blood pressure [6]: 2.2
19 | CCN1C(=O)C(Cc2ccc(Cl)cc2)C(=O)[n+]2ncsc21 (configuration not stated) | 42.9 | 9.6 | –
20 | CCCCN1C(=O)CC(=O)[n+]2ccsc21 | – | – | Mean arterial blood pressure [3]: 1.2; Mean arterial blood pressure [4]: 1.2; Mean arterial blood pressure [5]: 0.9; Mean arterial blood pressure [11]: 2.9; Mean arterial blood pressure [6]: 0.6
21 | CCC1C(=O)N(CC)c2scc(C)[n+]2C1=O (configuration not stated) | 0.7 | 412 | –
22 | CC1C(=O)N(Cc2cccc(Cl)c2)c2scc(-c3ccccc3)[n+]2C1=O (configuration not stated) | 2.7 | 152 | –
23 | CCN1C(=O)C(c2ccccc2)C(=O)[n+]2ncsc21 (configuration not stated) | 17.2 | 24 | –
24 | CC[N+]1=C2SC=NN2C(=O)C(Cc2ccccc2)C1=O (configuration not stated) | 7.9 | 52 | –
25 | CCN1C(=O)C(Cc2ccc(OC)cc2)C(=O)[n+]2ncsc21 (configuration not stated) | – | – | Relative potency [12]: Insoluble; I50 [13]: Insoluble
26 | CCC(C)C1C(=O)N(CC)c2scn[n+]2C1=O (configuration not stated) | 1.8 | 233 | –
